The values below come from ChEMBL document CHEMBL1154522, “Aryl sulfamates are broad spectrum inactivators of sulfatases: effects on sulfatases from various sources” (Bioorg Med Chem Lett, 2009).

Substrate in data set [1]: O=[N+]([O-])c1ccc(OS(=O)(=O)O)cc1
In words: Activity at Pseudomonas aeruginosa recombinant arylsulfatase A expressed in Escherichia coli assessed per mg of protein. The gist of the method:
(§1)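 Hydrolysis of potassium 4-nitrophenyl sulfate followed by release of 4-nitrophenol; Vmax is expressed per mg protein and Km in mM; Vmax/Km is derived from these.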

Substrate in data set [2]: O=[N+]([O-])c1ccc(OS(=O)(=O)O)cc1
Briefly: Activity at Pseudomonas aeruginosa recombinant arylsulfatase A expressed in Escherichia coli. The gist of the method:
as §1

B1: Arylsulfatase (Pseudomonas aeruginosa (strain ATCC 15692 / PAO1 / 1C / PRS 101 / LMG12228)), P51691 (protein)
chain: MSKRPNFLVIVADDLGFSDIGAFGGEIATPNLDALAIAGLRLTDFHTASTCSPTRSMLLTGTDHHIAGIGTMAEALTPELEGKPGYEGHLNERVVALPELLREAGYQTLMAGKWHLGLKPEQTPHARGFERSFSLLPGAANHYGFEPPYDESTPRILKGTPALYVEDERYLDTLPEGFYSSDAFGDKLLQYLKERDQSRPFFAYLPFSAPHWPLQAPREIVEKYRGRYDAGPEALRQERLARLKELGLVEADVEAHPVLALTREWEALEDEERAKSARAMEVYAAMVERMDWNIGRVVDYLRRQGELDNTFVLFMSDNGAEGALLEAFPKFGPDLLGFLDRHYDNSLENIGRANSYVWYGPRWAQAATAPSRLYKAFTTQGGIRVPALVRYPRLSRQGAISHAFATVMDVTPTLLDLAGVRHPGKRWRGREIAEPRGRSWLGWLSGETEAAHDENTVTGWELFGMRAIRQGDWKAVYLPAPVGPATWQLYDLARDPGEIHDLADSQPGKLAELIEHWKRYVSETGVVEGASPFLVR
Turning to B1, the Vmax in data set [1] was found to be 6.1 mmol/min/mg. Moreover, the Km in data set [2] came out at 0.77 µM.
